Measured values reported in ChEMBL document CHEMBL1147133, “Identification of anthranilic acid derivatives as a novel class of allosteric inhibitors of hepatitis C NS5B polymerase” (J Med Chem, 2007).

Tests used:
[1] = test system: Hepatitis C virus; test: Inhibition of HCV 1b BK NS5B delta21 RNA polymerase expressed in Escherichia coli; set-up: species or system Hepatitis C virus subtype 1b
[2] = test system: Hepatitis C virus; test: Antiviral activity in Huh7 cells containing HCV 1b BB7 replicon; assay type: functional, organism-based, Hepacivirus hominis; conditions: genotype 1b, Huh-7
Procedure, shortened: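 Huh7 cells carrying the genotype 1b BB7 replicon were exposed to increasing compound concentrations for 3 days in DMEM with 2% FCS and no G418. HCV, ribosomal and GAPDH mRNA levels were measured by quantitative TaqMan RT-PCR. Values are averages of at least three determinations.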

[3] = Cytotoxicity against Huh7 cells by MTS assay; assay type: cell-based; conditions: Homo sapiens, Huh-7
[4] = Inhibition of human DNA polymerase gamma
Procedure, shortened: (§1)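 The enzyme was incubated with compound in buffer containing four dNTPs spiked with [α-33P]TTP, with dNTPs and templates at their respective Km levels. Templates were poly(dA)-oligo(dT)12 for HIV RT, activated calf thymus DNA for CT pol α and human pol α/β, and singly primed M13 DNA for human pol γ. Reactions ran 1-2 h at 37 °C, and filtered product was counted. Values are averages of at least three determinations.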

[5] = Inhibition of HIV reverse transcriptase; set-up: species or system Human immunodeficiency virus; procedure, shortened: as §1
[6] = Inhibition of human DNA polymerase beta; procedure, shortened: as §1
[7] = Inhibition of RNA polymerase 2; set-up: species or system Homo sapiens
[8] = Inhibition of human DNA polymerase alpha; procedure, shortened: as §1
[9] = Inhibition of calf thymus DNA polymerase alpha; set-up: species or system Bos taurus; procedure, shortened: as §1

Structure (SMILES)	IC50 [1] [nM]	IC50 [2] [µM]	IC50 [3] [µM]	other results
O=C(COc1ccc(Cl)cc1)Nc1cccc(C(=O)O)c1	> 33000			
CC(=O)c1cc(F)c(C)cc1NCC(=O)Nc1ccccc1C(=O)O	7470			
N#Cc1ccc(OCC(=O)Nc2ccccc2C(=O)O)cc1	5100			
O=C(COc1cc(F)c(F)cc1F)Nc1ccccc1C(=O)O	1270	> 11	> 115	
COC(=O)c1ccccc1NC(=O)COc1ccc(Cl)cc1	> 31000			
Cc1cc(OCC(=O)Nc2ccccc2C(=O)O)c(Br)cc1Cl	110	> 11	> 115	
O=C(CNc1ccc(Cl)c(Cl)c1)Nc1ccccc1C(=O)O	200	13	47	
O=C(COc1ccc(Cl)cc1Cl)Nc1ccccc1C(=O)O	450	> 11	> 115	
CC(=O)c1cc(F)c(Cl)cc1NCC(=O)Nc1ccccc1C(=O)O		2	> 137	IC50 [4]: > 27 µM; IC50 [5]: > 137 µM; IC50 [6]: > 137 µM; IC50 [7]: > 137 µM; IC50 [8]: > 137 µM; IC50 [9]: > 137 µM
CC(=O)c1cc(Br)c(Cl)cc1NCC(=O)Nc1ccccc1C(=O)O	22	30	> 117	
C[C@H](Oc1ccc(Cl)cc1)C(=O)Nc1ccccc1C(=O)O	760			
O=C(COc1ccc(Br)cc1)Nc1ccccc1C(=O)O	3230			
CCC(=O)c1cc(Cl)ccc1NCC(=O)Nc1ccccc1C(=O)O	3360			
CC(=O)c1cc(C)c(C)cc1NCC(=O)Nc1ccccc1C(=O)O	210	32	> 147	
CCc1cc(NCC(=O)Nc2ccccc2C(=O)O)c(C(C)=O)cc1Cl	32	5	44	
CC(=O)c1cc(C)c(Cl)cc1NCC(=O)Nc1ccccc1C(=O)O	1050	30	> 139	
CC(=O)c1ccc(Cl)cc1OCC(=O)Nc1ccccc1C(=O)O	860	> 11	> 115	
CC(=O)c1cc(F)c(Br)cc1NCC(=O)Nc1ccccc1C(=O)O	10	2	> 122	IC50 [4]: > 24 µM; IC50 [5]: > 122 µM; IC50 [6]: > 122 µM; IC50 [7]: > 122 µM; IC50 [8]: > 122 µM; IC50 [9]: > 122 µM
CC(C)(Oc1ccc(Cl)cc1)C(=O)Nc1ccccc1C(=O)O	> 30000			
CC(=O)c1cc(Cl)c(Cl)cc1NCC(=O)Nc1ccccc1C(=O)O	30	10	123	
CC(=O)c1cc(F)c(Cl)cc1OCC(=O)Nc1ccccc1C(=O)O	230	> 11	> 115	
CC(=O)c1cc(Cl)c(C)cc1OCC(=O)Nc1ccccc1C(=O)O	140	> 11	> 115	

Structure (SMILES)	IC50 [1] [nM]	IC50 [2] [µM]	IC50 [3] [µM]	other results
O=C(CNc1cccc(Br)c1)Nc1ccccc1C(=O)O	870			
O=C(COc1cc(Cl)c(Cl)cc1Cl)Nc1ccccc1C(=O)O	30	> 11	> 115	
CN(CC(=O)Nc1ccccc1C(=O)O)c1ccc(Cl)c(Cl)c1	170	14	47	
O=C(CNc1ccc(F)c(Cl)c1)Nc1ccccc1C(=O)O	210	40	155	
COc1ccc(OCC(=O)Nc2ccccc2C(=O)O)cc1	35000			
CC(=O)c1cc(C)ccc1OCC(=O)Nc1ccccc1C(=O)O	2800	> 11	> 115	
O=C(COc1cccc(Br)c1)Nc1ccccc1C(=O)O	1140			
CC(=O)c1cc(Cl)c(F)cc1NCC(=O)Nc1ccccc1C(=O)O	180	17	> 137	
O=C(COc1ccccc1)Nc1ccccc1C(=O)O	> 37000			
CC(=O)c1cc(Cl)c(C)cc1NCC(=O)Nc1ccccc1C(=O)O	80	3.1	> 139	
COc1cc(Cl)ccc1OCC(=O)Nc1ccccc1C(=O)O	570	> 11	> 115	
O=C(COc1ccc(F)cc1)Nc1ccccc1C(=O)O	5200			
CC(=O)c1cc(Cl)c(F)cc1OCC(=O)Nc1ccccc1C(=O)O	110	> 11	> 115	
CC(=O)c1cc(F)ccc1OCC(=O)Nc1ccccc1C(=O)O	1500	> 11	> 115	
Cc1cc(Cl)ccc1OCC(=O)Nc1ccccc1C(=O)O	570	> 11	> 115	
O=C(CSc1ccc(Cl)cc1)Nc1ccccc1C(=O)O	4400			
CC(=O)c1cc(Cl)ccc1OCC(=O)Nc1ccccc1C(=O)O	530	> 11	> 115	
C[C@@H](Oc1ccc(Cl)cc1)C(=O)Nc1ccccc1C(=O)O	50000			
O=C(COc1ccc(Cl)cc1)Nc1ccc(C(=O)O)cc1	> 28000			
CC(=O)c1cc(Cl)ccc1NCC(=O)Nc1ccccc1C(=O)O	230	12	> 144	
CC(=O)c1cc(Br)ccc1NCC(=O)Nc1ccccc1C(=O)O	110	43	> 128	
